Compound activity from PubChem.
A selection: hits, their analogues and other compounds. The true share with any hit is near 4.6%.
TAAR1 ag: agonists of human TAAR1 | Q96RJ0 | CHO RD-HGA16 TAAR1, Fluo-8 calcium fluorescence; vehicle wells 0%, saturating PEA agonist 100% | activation, % at 3 µM | 0.99% of 360,000 active | AID 624467;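 active means activation above the mean activation of all test compounds in the run plus 3 SD, cut at about 38% in these data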
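Repeats: no replicates (n 1) | Material: CHO-derived RD-HGA16 cells with stable Gα16 and human TAAR1 | Technique: Kinetic Fluo-8 calcium fluorescence | Schedule: 17-24 h seeding, 75 min 37 °C dye, 30 min RT | Evaluation: % activation from peak over basal fluorescence ratio, DMSO-to-PEA scaled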
CHO parental Ca: counter-screen for OX1R antagonists: effect in parental CHO cells. parental CHO-K1, ATP-induced calcium, Fluo-8 fluorescence. inhibition, % at 5.6 µM. 0.63% of 330,000 active. AID 463079;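 active means inhibition above that plate's mean sample inhibition plus 3 SD, cut at about 26% in these data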;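 further: 0% = ATP-challenged DMSO wells and 100% = DMSO wells without ATP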
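Measured by: calcium-sensitive Fluo-8 fluorescence / Test system: CHO parental line / Controls: ATP-challenged DMSO wells low, unchallenged DMSO wells high / Measure: % inhibition / Compound: single nominal dose of 5.6 µM per compound / Replicates: single well per compound, no replicates / Reagent: ATP as calcium-mobilizing challenge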
GPR7 antag: human neuropeptides B/W receptor 1 antagonism | P48145 | GPR7-expressing cells, fluorescence antagonist assay | inhibition, % at 4.4 µM | 1.1% of 290,000 active | AID 1861; in the data active means inhibition above about 16%, passing the limit was not always enough;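 further: cells stimulated with the agonist NPW; 0% = agonist with vehicle and 100% = vehicle without agonist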
OX1R antag-1: OX1R (human) antagonism; O43613; OX1R-expressing cells, FRET antagonist read-out; inhibition, % at 6.6 µM; 1.8% of 330,000 active; AID 485270; in the data active means inhibition mostly above about 38%, no sharp cut-off; inactive means mostly below about 40%;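 further: 0% = agonist challenge alone and 100% = reference antagonist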
Target sequence (O43613 whole entry, looked up): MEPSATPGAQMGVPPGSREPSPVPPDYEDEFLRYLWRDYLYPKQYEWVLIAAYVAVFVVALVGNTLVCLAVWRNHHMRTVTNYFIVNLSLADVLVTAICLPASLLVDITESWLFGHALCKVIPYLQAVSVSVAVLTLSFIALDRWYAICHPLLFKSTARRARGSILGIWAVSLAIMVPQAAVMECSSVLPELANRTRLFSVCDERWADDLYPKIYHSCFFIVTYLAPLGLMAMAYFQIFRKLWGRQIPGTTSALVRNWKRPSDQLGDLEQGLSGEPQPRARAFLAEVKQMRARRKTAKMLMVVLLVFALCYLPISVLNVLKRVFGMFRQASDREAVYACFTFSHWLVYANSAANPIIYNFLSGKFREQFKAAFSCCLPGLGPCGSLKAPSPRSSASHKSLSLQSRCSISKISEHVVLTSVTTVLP
OX1R antag-2: antagonists of human orexin 1 receptor; inhibition, % at 5 µM; O43613; AID 434989; 0.43% of 330,000 active; CHO/OX1R cells, Fluo-8 calcium fluorescence, orexin A;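 active means inhibition above its plate's threshold, mean inhibition of all tested compounds on the plate plus 3 SD, cut at about 37% in these data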;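 further: 0% = orexin A challenge wells and 100% = SB-334867-A antagonist wells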
TAAR1 antag: human TAAR1 antagonism | inhibition, % at 3 µM | 1.5% of 360,000 active | CHO RD-HGA16 TAAR1, Fluo-8 calcium fluorescence, antagonist | Q96RJ0;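 active means inhibition above a per-plate cutoff, the mean inhibition of test compounds on that plate plus 3 SD, cut at about 49% in these data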;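 further: 0% = DMSO plus EC80 beta-PEA response and 100% = DMSO alone without agonist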
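Material: RD-HGA16 CHO cells with stable hTAAR1 and Gα16; Dosing: single nominal final test compound concentration of 3 µM; Schedule: seeding 17-24 h prior, 75-min 37 °C, 30-min RT dye loading; Detection: kinetic Fluo-8 calcium fluorescence measurement; Measure: % inhibition from peak post-agonist over basal fluorescence ratio; Benchmarks: vehicle and agonist controls.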
TAAR1 ag confirm: confirmation of human TAAR1 agonists | shares compounds with TAAR1 ag | AID 651783 | activation, % at 3 µM | CHO RD-HGA16 TAAR1, Fluo-8 calcium fluorescence; scaled: DMSO 0%, maximal phenethylamine 100% | 82% of 2,400 active;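 active means activation above a cutoff set at the run's mean compound activation plus 3 SD, cut at about 39% in these data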
Ga16 nonsel ag: counter-screen for TAAR1 agonists: nonselective agonists in parental cells; shares compounds with TAAR1 ag; CHO-Ga16 parental, Fluo-8 calcium fluorescence; normalized to maximal ATP response, DMSO zero; activation, % at 3 µM; 50% of 2,400 active;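 active means activation above the run cutoff, the mean activation over all tested wells plus 3 SD, cut at about 12% in these data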;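 further: 0% = DMSO wells and 100% = maximal ATP response on the peak over basal ratio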
TAAR1 desens: TAAR1 response desensitization, agonist counter-screen. shares compounds with TAAR1 ag. CHO RD-HGA16 hTAAR1, Fluo-8 calcium, beta-PEA response inhibition. inhibition, % at 3 µM. 46% of 2,400 active. AID 651951;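 active means inhibition above the run cutoff, the mean inhibition of all test compounds plus 3 SD, cut at about 49% in these data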;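 further: beta-PEA stimulus applied at its EC80; loss of beta-PEA calcium signal after compound pretreatment read as receptor desensitization; 0% = DMSO with beta-PEA at EC80 and 100% = DMSO alone without agonist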
Ga16 nonsel ant: nonselective Ga16 antagonist in TAAR1 agonist counter-screen; AID 651952; CHO-Ga16 ATP-induced calcium, Fluo-8 fluorescence; 39% of 2,400 active; shares compounds with TAAR1 ag; inhibition, % at 3 µM;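 active means inhibition above the plate's mean compound inhibition plus 3 SD, computed per plate, cut at about 22% in these data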;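 further: 0% = EC80 ATP with DMSO and 100% = DMSO wells without ATP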
* = called active by the depositor; nt = not tested or not shown.

SMILES | TAAR1 ag | CHO parental Ca | GPR7 antag | OX1R antag-1 | OX1R antag-2 | TAAR1 antag | TAAR1 ag confirm | Ga16 nonsel ag | TAAR1 desens | Ga16 nonsel ant
COc1ccc2c(c1)-c1c(ssc1=S)C(C)(C)N2S(=O)(=O)c1ccc(C)cc1 | -1.4 | -13.4 | -4.2 | 4.5 | -17.4 | -0.3 | nt | nt | nt | nt
CC1CCN(c2ccc3c(c2)S(=O)(=O)c2cccc(C(=O)NCc4cccc(F)c4)c2C3=O)CC1 | 67.1* | -8.3 | nt | 8.1 | 23.3 | 91.4* | 25.9 | 35.7* | 59.8* | 62.5*
C=CCN=C1NC(c2ccc(Cl)cc2)C(C(=O)OC)=C(C)N1Cc1cccc(C(F)(F)F)c1 (stereo not given) | 65.1* | nt | nt | nt | nt | 74.9* | 76.2* | 46.5* | 89.3* | 71.5*
Cc1ccccc1NS(=O)(=O)c1nnc(NC(=O)c2ccccc2C)s1 | 1.0 | -1.7 | 5.0 | 8.0 | -6.0 | -14.4 | nt | nt | nt | nt
c1ccc(-c2csc(Nc3cccnc3)n2)nc1 | 8.0 | 0.1 | -4.7 | -0.7 | 9.4 | 18.9 | nt | nt | nt | nt
O=C(O)C1(c2ccccc2)CCN(S(=O)(=O)c2ccc(F)c(F)c2)CC1 | 0.8 | 3.4 | -4.1 | 30.7 | -22.5 | 6.6 | nt | nt | nt | nt
CCOC(=O)C(NC(C)=O)(N1CCc2ccccc2C1)C(F)(F)F (stereo not given) | 102.8* | -16.4 | -4.4 | 11.4 | -5.2 | 92.5* | 107.6* | 4.0 | 98.3* | -0.9
CC(=O)Nc1cccc(NC(=O)C(=O)NCC(c2ccco2)N2CCc3ccccc3C2)c1 (stereo not given) | 56.6* | -4.5 | nt | 8.9 | -29.2 | 0.7 | 62.9* | 10.5 | 53.5* | 30.8*
O=C(COC(=O)c1n[nH]c2ccccc12)NC1CCCCC1 | 2.5 | -10.6 | nt | 6.3 | -8.1 | 7.7 | nt | nt | nt | nt
COC(=O)c1cnc(Nc2nc(C(N)c3ccccc3Cl)cs2)nc1C(F)(F)F (stereo not given) | 60.3* | nt | nt | nt | nt | 40.8 | 68.3* | 36.0* | 28.8 | 28.5*
CC(C)COc1ccc(-c2nnc(-c3ccco3)o2)cc1 | 10.2 | -12.2 | 1.6 | 8.1 | -23.6 | -8.3 | nt | nt | nt | nt
CCCC1(c2ccccc2)NC(=O)N(CC(=O)Nc2cc(OC)cc(OC)c2)C1=O (stereo not given) | 11.3 | -2.9 | 19.4 | 11.8 | 6.0 | 1.4 | nt | nt | nt | nt
NC(c1ccccc1)c1csc(NC(=O)Nc2cccc(Cl)c2)n1 (stereo not given) | 64.4* | nt | nt | nt | nt | 28.6 | 74.2* | 21.9* | 57.4* | 35.8*
Cc1cc(=O)[nH]c(SCC(=O)N2CCCC(C)C2)n1 (stereo not given) | 75.4* | 10.1 | -7.6 | 9.3 | -6.2 | -10.1 | 38.7* | 0.9 | -8.1 | 2.3
N#Cc1nc(COc2ccccc2)oc1N1CCCC1 | 4.0 | -10.6 | 1.3 | 30.8 | -15.8 | -9.5 | nt | nt | nt | nt
COc1cccc(/C=N/Nc2snc(SC)c2C#N)c1O | 75.1* | -0.1 | -9.4 | 60.0* | 10.4 | 60.1* | 69.3* | 52.3* | 82.5* | 43.7*
CC1CCC(C(=O)NC(C(=O)NCCc2ccc(S(N)(=O)=O)cc2)C(C)C)CC1 (stereo not given) | 8.2 | -7.1 | -10.1 | 1.0 | -8.4 | -5.8 | nt | nt | nt | nt
COc1ccc(S(=O)(=O)N2CCc3ccccc3C2)cc1 | -1.3 | -14.7 | -0.1 | 16.9 | -31.0 | 22.5 | nt | nt | nt | nt
Cn1c(=O)c(C(=O)NNC(=O)c2ccccc2F)c(O)c2ccccc21 | 47.9* | 1.6 | -1.0 | 5.6 | -9.9 | 6.1 | 60.4* | 42.6* | 11.9 | 22.4*
CCc1ccc(NC(=O)C2CCCN(S(=O)(=O)c3ccc4c(c3)CC(C)N4C(C)=O)C2)cc1 (stereo not given) | 1.6 | -12.8 | -5.6 | 15.2 | -30.5 | -13.3 | nt | nt | nt | nt
CCOC(=O)C1=NN(C(=O)c2ccc(C)cc2)C(O)(c2ccc(Cl)cc2)C1 (stereo not given) | 115.7* | -11.7 | 6.2 | 14.7 | -9.1 | 72.8* | 69.4* | 78.7* | 31.9 | 41.5*
